# Published values from different studies.
# Lines come from different studies, so protocols differ.
# Target: STE20-like serine/threonine-protein kinase (SLK, Homo sapiens, UniProt Q9H2G2)
Structure (SMILES),test,setting,remaining binding
Cc1c(NC(=O)c2cc(C(N)=O)nc3cc(F)ccc23)c(C(F)(F)F)nn1Cc1ccc(C(C)(C)C)cc1,"cell-free assay, competition with immobilised ligand",1 µM,100%
COc1cnc(Nc2cccc(S(N)(=O)=O)c2)nc1N1CCN(c2ccccc2)C(=O)C1,"binding, competition with immobilised ligand",1 µM,100%
O=C(c1ccc(Nc2ncc(Cl)c(-c3ccc(Cl)s3)n2)cc1)N1CCC(N2CCCC2)CC1,"binding, competition with immobilised ligand",1 µM,1.2%
c1cnn2ncc(-c3ccnc(N4CCC45COC5)n3)c2c1,binding,1 µM,100%
CNC(=O)[C@@H]1CC[C@@H](n2c(-c3ccc4cnccc4c3)nc3ccc(C(=O)NCc4cccc(C(N)=O)c4)cc32)C1,"binding, competition with immobilised ligand",1 µM,95%
c1cncc(-c2cccc(Nc3nccc(NC4CCCCC4)n3)c2)c1,"binding, competition with immobilised ligand",10 µM,19%
CN(c1nccc(-c2cnn3ncccc23)n1)C1CC1,binding,1 µM,100%
O=C(Nc1c[nH]nc1C(=O)NC1CCNCC1)c1cc(F)cc(F)c1,"binding, competition with immobilised ligand",1 µM,100%
C[C@@]1(Cc2ccc(C#N)cc2)C(=O)N(c2cc(Cl)cc(Cl)c2)c2ncc(C(=O)NC3(c4nc(C5CCC5)no4)CC3)n21,"cell-free assay, competition with immobilised ligand",1 µM,100%
Nc1ncc2c(n1)-c1c([nH]c3ccc(C#CC4CC4)cc13)CCCC2,"binding, competition with immobilised ligand",1 µM,100%
Cc1nc(N2CC[C@@H](O)C2)ncc1-c1cc(C(F)(F)F)cc2[nH]ncc12,"binding, competition with immobilised ligand",1 µM,98%
C[C@@H]1CCN(c2nccc(-c3cnn4ncccc34)n2)C1,binding,1 µM,87%
Cc1cnc(Nc2ccc(C(=O)N3CCC(N4CCCC4)CC3)cc2)nc1-c1cc2ccccc2s1,"binding, competition with immobilised ligand",1 µM,0.4%
O=C(O)[C@H]1[C@H](Cn2nnc3ccccc3c2=O)CC[C@@H]1C(=O)c1ccc(OCCC2CCOCC2)cc1,"cell-free assay, competition with immobilised ligand",1 µM,96%
CC1CCCN1c1nccc(-c2cnn3ncccc23)n1 (stereo not drawn),binding,1 µM,100%
CCOC(=O)c1cc2cc(-c3cc(C(=O)NCc4ccc(C(=O)O)cc4)nn3C)ccc2[nH]1,"cell-free assay, competition with immobilised ligand",0.1 µM,98%
COc1ccnn2ncc(-c3ccnc(N(C)C)n3)c12,binding,1 µM,86%
C=CC(=O)N1CCC(C(=O)NCC(=O)N2CCN(c3nc(-c4cnc(N)nc4C(F)F)nc(N4CCOCC4)n3)CC2)CC1,"binding, competition with immobilised ligand",1 µM,80%
N[C@H]1CCN(c2nccc(-c3cnn4ncccc34)n2)C1,binding,1 µM,86%
NS(=O)(=O)c1cc(NC(=O)Cc2ccccc2)ccc1Oc1cccc(Cl)c1,"cell-free assay, competition with immobilised ligand",1 µM,66%
O=C(c1ccc(Nc2ncc(Cl)c(-c3cc4ccccc4s3)n2)cc1)N1CCC(N2CCCC2)CC1,"binding, competition with immobilised ligand",1 µM,1.7%
